Measurements published in ChEMBL document CHEMBL5154667, “Discovery of 9,10-dihydrophenanthrene derivatives as SARS-CoV-2 3CLpro inhibitors for treating COVID-19” (Eur J Med Chem, 2022).

Columns and labels:
[1] = biological target: T1, Replicase polyprotein 1ab (Severe acute respiratory syndrome coronavirus 2, UniProt P0DTD1); assay: Inhibition of SARS-CoV-2 3CL protease using Dabcyl-KNSTLQSGLRKE-Edan as substrate incubated for 30 mins and measured by FRET assay
Summary of the method: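 Recombinant SARS-CoV-2 3CLpro, expressed and purified in-house, at 4 μg/mL final. Preincubated with compound (in DMSO) for 30 min at 37 °C in 0.1 M PBS pH 7.4 with 1 mM EDTA. Mean ± SD of at least three independent experiments.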

[2] = Stability of the compound in simulated gastric fluid; format: ADME; conditions: simulated gi fluid
Summary of the method: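 Simulated gastric fluid: pepsin 400 mg and 656 μL 1 M HCl in 40 mL water. Analyte 20 μM in SGF at 37 °C, sampled 0–90 min. Quenched with equal volume cold acetonitrile, centrifuged (20,000×g, 4 °C, 30 min), analysed by LC-UV.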

[3] = Metabolic stability in human liver microsomes assessed as UGT-mediated metabolism at 20 uM and measured as half-life by LC-UV analysis; format: ADME, Microsome
Summary of the method: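 Phase II: compound 20 μM with HLMs 0.2 mg/mL in 50 mM Tris-HCl pH 7.4 with 5 mM MgCl₂. After 3 min at 37 °C, started with 2 mM UDPGA. Quenched with cold acetonitrile at 0–90 min, centrifuged, supernatant analysed by LC-UV for half-life. 7-Hydroxycoumarin was the reference substrate.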

[4] = Metabolic stability in human liver microsomes assessed as CYP-mediated metabolism at 20 uM and measured as half-life by LC-UV analysis; format: ADME, Microsome
[5] = biological target: T1, Replicase polyprotein 1ab; assay: Mixed type inhibition of SARS-CoV-2 3CL protease using Dabcyl-KNSTLQSGLRKE-Edan as substrate incubated for 30 mins and measured by Lineweaver-Burk plot analysis
[6] = Stability in human plasma measured by LC-UV analysis; format: ADME, cell-free
Summary of the method: (§1)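 Incubated at 37 °C in 100 mM PBS pH 7.4, as printed for the human plasma stability test. Sampled at 0, 15, 30 min and 1–12 h; proteins precipitated with cold acetonitrile. Centrifuged at 20,000×g, 4 °C, 30 min; supernatant analysed by LC-UV.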

[7] = biological target: Replicase polyprotein 1ab (Severe acute respiratory syndrome-related coronavirus, UniProt P0C6X7); assay: Inhibition of SARS-CoV 3CL protease using Dabcyl-KNSTLQSGLRKE-Edan as substrate incubated for 30 mins and measured by FRET assay
Summary of the method: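 SARS-CoV 3CLpro, expressed and purified in-house like the SARS-CoV-2 enzyme, at 30 μg/mL final. Preincubated with compound for 30 min at 37 °C in 0.1 M PBS pH 7.4 with 1 mM EDTA. Mean ± SD of at least three independent runs.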

[8] = Stability in human plasma assessed as half-life measured by LC-UV analysis; format: ADME, cell-free; summary of the method: as §1

SMILES	IC50 [1] [µM]	also measured
CC(=O)OCC1Cc2c(-c3ccncn3)cccc2-c2c(O)ccc(C)c21 (stereo not given)	> 100	
CC(=O)OCC1Cc2c(-c3cc(-c4ccccc4)ccn3)cccc2-c2c(O)ccc(C3CCCCC3)c21 (stereo not given)	8.54	
CC(=O)OCC1Cc2c(-c3ccccn3)ccc(C)c2-c2c(O)ccc(C)c21 (stereo not given)	> 100	
CC(=O)OCC1Cc2c(-c3ncccn3)cccc2-c2c(O)ccc(C)c21 (stereo not given)	> 100	
CC(=O)OCC1Cc2c(-c3ccc(Br)cn3)cccc2-c2c(O)ccc(-c3ccc(Br)cc3)c21 (stereo not given)	6.73	
CC(=O)OCC1Cc2c(-c3ccc(Cl)cn3)cccc2-c2c(O)ccc(C)c21 (stereo not given)	35.8	
CC(=O)OCC1Cc2c(cccc2-c2ncnc3c2ncn3CC2CC2)-c2c(O)ccc(C)c21 (stereo not given)	> 100	
CC(=O)OCC1Cc2c(-c3ccccn3)cccc2-c2c(O)ccc(-c3ccc(C#N)cc3)c21 (stereo not given)	19.3	
OCC1Cc2c(-c3cc(-c4ccccc4)ccn3)cccc2-c2c(O)ccc(-c3ccc(Br)cc3)c21 (stereo not given)	1.55	Stability [2]: Stable; t1/2 [3]: > 1.5 h; t1/2 [4]: > 1.5 h; Ki [5]: 6.09 µM; Stability [6]: Stable; IC50 [7]: 5.35 µM
CC(=O)OCC1Cc2c(-c3cc(Cl)ccn3)cccc2-c2c(O)ccc(-c3ccc(Br)cc3)c21 (stereo not given)	4.79	IC50 [7]: 5.44 µM
COc1ccc(-c2ccccn2)c2c1-c1c(O)ccc(C)c1C(COC(C)=O)C2 (stereo not given)	> 100	
CC(=O)OCC1Cc2c(-c3cc(C=O)ccn3)cccc2-c2c(O)ccc(-c3ccc(Br)cc3)c21 (stereo not given)	3.32	IC50 [7]: 3.2 µM
OCC1Cc2c(-c3ccc(F)cn3)cccc2-c2c(O)ccc(-c3ccc(Br)cc3)c21 (stereo not given)	5.39	
O=Cc1ccnc(-c2cccc3c2CC(CO)c2c(-c4ccc(Br)cc4)ccc(O)c2-3)c1 (stereo not given)	1.81	Stability [2]: Stable; t1/2 [3]: 81.88 h; t1/2 [4]: 32.09 h; Ki [5]: 7.64 µM; t1/2 [8]: 8.97 h; IC50 [7]: 5.32 µM
CC(=O)OCC1Cc2c(-c3cc(C#N)ccn3)cccc2-c2c(O)ccc(-c3ccc(Br)cc3)c21 (stereo not given)	10.3	
CC(=O)OCC1Cc2c(-c3ccccn3)ccc(Br)c2-c2c(O)ccc(C)c21 (stereo not given)	> 100	
CC(=O)OCC1Cc2c(-c3cc(N4CCCC4)ccn3)cccc2-c2c(O)ccc(-c3ccc(Br)cc3)c21 (stereo not given)	11.2	
CC(=O)OCC1Cc2c(-c3ccc(NCc4ccccc4)cn3)cccc2-c2c(O)ccc(-c3ccc(Br)cc3)c21 (stereo not given)	3.31	IC50 [7]: 5.79 µM
CC(=O)OCC1Cc2c(cccc2-n2cccn2)-c2c(O)ccc(C)c21 (stereo not given)	> 100	
CC(=O)OCC1Cc2c(-c3ccc(C)cn3)cccc2-c2c(O)ccc(-c3ccc(Br)cc3)c21 (stereo not given)	5.25	
CC(=O)OCC1Cc2c(-c3ccccn3)cc(C)cc2-c2c(O)ccc(C)c21 (stereo not given)	57.7	
C=CCn1cnc2c(-c3cccc4c3CC(COC(C)=O)c3c(C)ccc(O)c3-4)ncnc21 (stereo not given)	> 100	
CC(=O)OCC1Cc2c(-c3cc(C)ccn3)cccc2-c2c(O)ccc(C)c21 (stereo not given)	68.2	
CC(=O)OCC1Cc2c(-c3ccccn3)cccc2-c2c(O)ccc(C3CCCCC3)c21 (stereo not given)	9.06	
CC(=O)OCC1Cc2c(-c3ccc(Cl)cn3)cccc2-c2c(O)ccc(-c3ccc(Br)cc3)c21 (stereo not given)	2.72	IC50 [7]: 4.06 µM
CC(=O)OCC1Cc2c(cccc2-c2nccc3ccccc23)-c2c(O)ccc(C)c21 (stereo not given)	14.2	
CC(=O)OCC1Cc2c(-c3cc(N4CCOCC4)ccn3)cccc2-c2c(O)ccc(-c3ccc(Br)cc3)c21 (stereo not given)	7.39	

SMILES	IC50 [1] [µM]	also measured
CC(=O)OCC1Cc2c(-c3ccc(N(C)C)cn3)cccc2-c2c(O)ccc(-c3ccc(Br)cc3)c21 (stereo not given)	3.66	IC50 [7]: 5.92 µM
CC(=O)OCC1Cc2c(-c3ccc(F)cn3)cccc2-c2c(O)ccc(C)c21 (stereo not given)	66.8	
N#Cc1ccc(-c2cccc3c2CC(CO)c2c(-c4ccc(Br)cc4)ccc(O)c2-3)nc1 (stereo not given)	10.7	
CC(=O)OCC1Cc2c(-c3ccc(C(C)=O)cn3)cccc2-c2c(O)ccc(-c3ccc(Br)cc3)c21 (stereo not given)	5.83	
CC(=O)OCC1Cc2c(-c3ccc(C#N)cn3)cccc2-c2c(O)ccc(-c3ccc(Br)cc3)c21 (stereo not given)	2.78	IC50 [7]: 7.12 µM
CC(=O)OCC1Cc2c(ccc(C)c2-c2ccccn2)-c2c(O)ccc(C)c21 (stereo not given)	53.8	
CC(=O)OCC1Cc2c(-c3ccccn3)cccc2-c2c(O)ccc(C)c21 (stereo not given)	61.2	
CCc1ccc(O)c2c1C(COC(C)=O)Cc1c(-c3ccccn3)cccc1-2 (stereo not given)	33.1	
CC(=O)OCC1Cc2c(-c3ccccn3)cccc2-c2c(O)ccc(Cc3ccccc3)c21 (stereo not given)	11.4	
OCC1Cc2c(-c3ccc(Cl)cn3)cccc2-c2c(O)ccc(-c3ccc(Br)cc3)c21 (stereo not given)	4.71	IC50 [7]: 10.5 µM
CC(=O)OCC1Cc2c(-c3ccccn3)cccc2-c2c(O)ccc(-c3ccc(Br)cc3)c21 (stereo not given)	6.44	
CC(=O)OCC1Cc2c(-c3cc(-c4ccccc4)ccn3)cccc2-c2c(O)ccc(C)c21 (stereo not given)	5.65	
CC(=O)OCC1Cc2c(-c3ncccc3C)cccc2-c2c(O)ccc(C)c21 (stereo not given)	58.9	
CC(=O)OCC1Cc2c(-c3ccc(F)cn3)cccc2-c2c(O)ccc(-c3ccc(Br)cc3)c21 (stereo not given)	4.29	IC50 [7]: 7.81 µM
CC(=O)OCC1Cc2c(-c3ccc(C=O)cn3)cccc2-c2c(O)ccc(-c3ccc(Br)cc3)c21 (stereo not given)	8.89	
CC(=O)OCC1Cc2c(-c3ccccn3)ccc(F)c2-c2c(O)ccc(C)c21 (stereo not given)	> 100	
CC(=O)OCC1Cc2c(-c3ccccn3)ccc(Cl)c2-c2c(O)ccc(C)c21 (stereo not given)	85.6	
CC(=O)OCC1Cc2c(-c3cc(-c4ccccc4)ccn3)cccc2-c2c(O)ccc(-c3ccc(Br)cc3)c21 (stereo not given)	2.46	IC50 [7]: 17.7 µM
CC(=O)OCC1Cc2c(-c3ccccn3)cccc2-c2c(O)ccc(C(C)C)c21 (stereo not given)	29.5	
CC(=O)OCC1Cc2c(-c3ccc4ccccc4n3)cccc2-c2c(O)ccc(C)c21 (stereo not given)	13.8	
CC(=O)OCC1Cc2c(-c3ccc(Br)cn3)cccc2-c2c(O)ccc(C)c21 (stereo not given)	18.5	
CC(=O)OCC1Cc2c(-c3cc(C)ccn3)cccc2-c2c(O)ccc(-c3ccc(Br)cc3)c21 (stereo not given)	9.82	
CC(=O)OCC1Cc2c(-c3cc4ccccc4cn3)cccc2-c2c(O)ccc(C)c21 (stereo not given)	12	
CC(=O)OCC1Cc2c(-c3ccc(S(C)(=O)=O)cn3)cccc2-c2c(O)ccc(-c3ccc(Br)cc3)c21 (stereo not given)	6.65	
CC(=O)OCC1Cc2c(-c3ccc(-c4ccccc4)cn3)cccc2-c2c(O)ccc(-c3ccc(Br)cc3)c21 (stereo not given)	8.28	
C[C@]12CC[C@H]3[C@@H](CCC4=CC(=O)CC[C@@]43C)[C@@H]1CC[C@@H]2O [TESTOSTERONE]		t1/2 [4]: 0.4603 h
O=c1ccc2ccc(O)cc2o1 [UMBELLIFERONE]		t1/2 [3]: 0.2588 h
